For four molecules, Lactone and Body weight results are on record in ChEMBL document CHEMBL1131202, “Alkyl esters of camptothecin and 9-nitrocamptothecin: synthesis, in vitro pharmacokinetics, toxicity, and antitumor activity” (1998).

Assay type in all cases: functional
The nature of experiment [1]: In vitro determination of lactone level in human plasma after administration of compound at 1 hour. In a few lines: (§1)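 Drug (500 ng, in methanol) added to 1 mL of human or mouse plasma and incubated at 37 °C. 100-µL aliquots taken at 0.5–6 h. Analysis by C-8 HPLC (30% acetonitrile/water/0.1% acetic acid) with fluorescence at 347/418 nm. Percent lactone: lactone/total drug for the parent; drug at each time relative to t = 0 for the ester.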

The test system of experiment [2] is Mus musculus. As to the kind of experiment: In vitro determination of lactone level in mouse plasma after administration of compound at 2 hour. In a few lines: as §1
Experiment [3] relates to Mus musculus. Nature of the experiment: In vitro determination of tlactone level in mouse plasma after administration of compound at 0 hour. In a few lines: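 Mouse plasma (1 mL) was spiked with 500 ng drug in methanol and incubated at 37 °C, with aliquots taken over time starting at t = 0 h. Percent lactone was derived by reverse-phase C-8 HPLC with fluorescence detection and peak-area integration. For parent camptothecins it was lactone/total drug; for esters it was drug at each time point/drug at t = 0 h.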

Experiment [4] in a line: In vitro determination of lactone level in human plasma after administration of compound at 6 hour. In a few lines: as §1
Experiment [5] is described as follows: In vitro determination of lactone level in human plasma after administration of compound at 4 hour. In a few lines: as §1
Experiment [6] is described as follows: In vitro determination of lactone level in human plasma after administration of compound at 2 hour. In short, it runs like this:
as §1

In experiment [7] the test system is Mus musculus. As to the kind of experiment: In vitro determination of lactone level in mouse plasma after administration of compound at 6 hour. In short, it runs like this:
as §1

Experiment [8] in a line: In vitro determination of lactone level in human plasma after administration of compound at 0 hour. In short, it runs like this:
as §1

Experiment [9] has as its system Mus musculus. As to the kind of experiment: In vitro determination of lactone level in mouse plasma after administration of compound at 4 hour. In a few lines: as §1
In experiment [10] the test system is Mus musculus. Nature of the experiment: In vitro determination of lactone level in mouse plasma after administration of compound at 1 hour. In a few lines: as §1
Experiment [11] deals with Mus musculus. Nature of the experiment: In vitro determination of lactone level in mouse plasma after administration of compound at 0 hour. In a few lines: as §1
Experiment [12] deals with Mus musculus. As to the kind of experiment: Change in the body weight of mice during the test time period after 21 days at a dose of 5 mg/kg.
Experiment [13] relates to Mus musculus. As to the kind of experiment: Change in the body weight of mice during the test time period after 21 days at a dose of 6 mg/kg.
Experiment [14] relates to Mus musculus. Nature of the experiment: Change in the body weight of mice during the test time period after 41 days at a dose of 5 mg/kg.
Experiment [15] deals with Mus musculus. Nature of the experiment: Change in the body weight of mice during the test time period after 34 days at a dose of 5 mg/kg.
In experiment [16] the test system is Mus musculus. As to the kind of experiment: Change in the body weight of mice during the test time period after 27 days at a dose of 8 mg/kg.
The test system of experiment [17] is Mus musculus. Nature of the experiment: Change in the body weight of mice during the test time period after 27 days at a dose of 5 mg/kg.
The subject of experiment [18] is Mus musculus. As to the kind of experiment: Change in the body weight of mice during the test time period after 27 days at a dose of 7 mg/kg.
Experiment [19] relates to Mus musculus. Nature of the experiment: Change in the body weight of mice during the test time period after 48 days at a dose of 8 mg/kg.
The test system of experiment [20] is Mus musculus. Nature of the experiment: Change in the body weight of mice during the test time period after 48 days at a dose of 7 mg/kg.
For experiment [21], the system named is Mus musculus. Nature of the experiment: Change in the body weight of mice during the test time period after 56 days at a dose of 5 mg/kg.
For experiment [22], the system named is Mus musculus. Nature of the experiment: Change in the body weight of mice during the test time period after 48 days at a dose of 5 mg/kg.
The subject of experiment [23] is Mus musculus. As to the kind of experiment: Change in the body weight of mice during the test time period after 21 days at a dose of 7 mg/kg.
Experiment [24] has as its system Mus musculus. As to the kind of experiment: Change in the body weight of mice during the test time period after 34 days at a dose of 6 mg/kg.
Experiment [25] deals with Mus musculus. Nature of the experiment: Change in the body weight of mice during the test time period after 41 days at a dose of 8 mg/kg.
Experiment [26] concerns Mus musculus. Nature of the experiment: Change in the body weight of mice during the test time period after 41 days at a dose of 7 mg/kg.
The subject of experiment [27] is Mus musculus. Nature of the experiment: Change in the body weight of mice during the test time period after 56 days at a dose of 8 mg/kg.
The subject of experiment [28] is Mus musculus. Nature of the experiment: Change in the body weight of mice during the test time period after 34 days at a dose of 7 mg/kg.
Experiment [29] deals with Mus musculus. As to the kind of experiment: Change in the body weight of mice during the test time period after 56 days at a dose of 6 mg/kg.
Experiment [30] has as its system Mus musculus. As to the kind of experiment: Change in the body weight of mice during the test time period after 21 days at a dose of 8 mg/kg.
Experiment [31] relates to Mus musculus. As to the kind of experiment: Change in the body weight of mice during the test time period after 48 days at a dose of 6 mg/kg.
In experiment [32] the test system is Mus musculus. Nature of the experiment: Change in the body weight of mice during the test time period after 27 days at a dose of 6 mg/kg.
In experiment [33] the test system is Mus musculus. As to the kind of experiment: Change in the body weight of mice during the test time period after 56 days at a dose of 7 mg/kg.
The test system of experiment [34] is Mus musculus. Nature of the experiment: Change in the body weight of mice during the test time period after 41 days at a dose of 6 mg/kg.
Experiment [35] relates to Mus musculus. Nature of the experiment: Change in the body weight of mice during the test time period after 34 days at a dose of 8 mg/kg.

With `CC[C@@]1(O)C(=O)OCc2c1cc1n(c2=O)Cc2cc3ccccc3nc2-1` [CAMPTOTHECIN], the Lactone in [1] is 12%; in the experiment with Mus musculus [2], 35%; in the experiment with Mus musculus [3], 100%; in experiment [4] it was 0%; in [5], 0%; in [6], 0.5%. Besides, the Lactone in the experiment with Mus musculus [7] was found to be 18%; in experiment [8], 100%; in the experiment with Mus musculus [9] it was 18%; in the experiment on Mus musculus [10], 42%.

For the molecule `CCC(=O)O[C@]1(CC)C(=O)OCc2c1cc1n(c2=O)Cc2cc3c([N+](=O)[O-])cccc3nc2-1`, the Lactone in experiment [1] stood at 93.7%; in the experiment with Mus musculus [11], 100%; in experiment [4] it was 64.4%; with Mus musculus [7], 84.3%; in [8], 100%; with Mus musculus [10], 97.7%.

As to `CC[C@@]1(O)C(=O)OCc2c1cc1n(c2=O)Cc2cc3c([N+](=O)[O-])cccc3nc2-1` [RUBITECAN], the Lactone in [1] was determined as 7%; with Mus musculus [11], 100%; in [4], 0%; in experiment [8], 100%; with Mus musculus [10] it was 30%.

For `CCC(=O)O[C@]1(CC)C(=O)OCc2c1cc1n(c2=O)Cc2cc3ccccc3nc2-1` [CAMPTOTHECIN-20-O-PROPIONATE], the Body weight in the experiment on Mus musculus [12] was found to be 33 g; in the experiment on Mus musculus [13] it was 32.9 g; in the experiment with Mus musculus [14], 33.5 g; in the experiment with Mus musculus [15] it was 34.4 g; in the experiment with Mus musculus [16], 34.1 g; in the experiment with Mus musculus [17] it was 33.7 g. Also, the Body weight in the experiment with Mus musculus [18] came out at 31.7 g; in the experiment with Mus musculus [19], 33.9 g; in the experiment on Mus musculus [20], 31.6 g; with Mus musculus [21] it was 33.2 g; in the experiment with Mus musculus [22], 32.9 g; with Mus musculus [23] it was 30.8 g. The Body weight came out at 33.8 g in the experiment on Mus musculus [24]; 33.4 g in the experiment on Mus musculus [25]; 31.1 g in the experiment with Mus musculus [26]; 33.2 g in the experiment on Mus musculus [27]; 30.6 g in the experiment with Mus musculus [28]; 32.2 g in the experiment with Mus musculus [29]. Also, the Body weight in the experiment on Mus musculus [30] came out at 32.9 g; with Mus musculus [31] it was 34 g; in the experiment with Mus musculus [32], 33.4 g; in the experiment with Mus musculus [33] it was 31.5 g; in the experiment with Mus musculus [34], 33.5 g; in the experiment on Mus musculus [35] it was 34 g. The Lactone in [1] stood at 86%; with Mus musculus [11], 100%; in [4], 56%; in [5] it was 68%; in experiment [6] it was 77%; with Mus musculus [7] it was 85%. The results for the Lactone (in experiment [8]; in the experiment on Mus musculus [10]) were 100% and 97.5%, respectively.
